Among the data in paper PMC10797327 (RSC Advances, 2024) are CC50 and IC50 values, retold here.

The structures appear in SMILES notation.

One data set in a line: MTT cell viability assay. Format: cell-based, murine. To be noted: mouse, RAW264.7 macrophage cells. In outline: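 RAW264.7 cells are cultured with test compound for 48 h, then viability is measured. CC50 is the concentration that reduces viability to 50%.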
Background: Formazan colour is commonly taken as a measure of viable cells.

The next data set concerns IL-1β. Nature of the data set: IL-1β production in LPS-stimulated RAW264.7 cells. To be noted: Mus musculus, RAW264.7, 48 h, read-out: IC50 IL-1β. Type of data set: cell-based. The method in brief: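 RAW264.7 macrophages stimulated with LPS and cultured for 48 h with test compound. Cytokine production is measured, and IC50 is taken as the concentration that reduces cytokine production by 50%.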

In general, CC50 refers to the concentration that lowers cell viability or growth by half. The IC50 is the concentration that gives 50% inhibition.

For `CC(=O)Oc1cccc2c1C(=O)c1c(OC(C)=O)cc(C(=O)O)cc1C2=O` [Diacerein, diacerein], the half-maximal cytotoxic concentration (CC50) at 48 h in the data set “MTT cell viability assay” came out at 151 µM. Further, in the data set with IL-1β, the half-inhibitory concentration (IC50) turned out to be 26.6 µM.
